Experimental data reported in the EternaBench riboswitch data.

Tested on: MS2 coat protein
Test: apparent Kd, MS2 coat protein; higher = weaker binding; RNA-MaP array; FMN 200 µM where present
In short: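 On Illumina sequencing-chip clusters, designs were transcribed by stalled E. coli RNA polymerase and titrated with SNAP-549-labelled MS2 coat protein (0.7 or 1.5 nM, doubling to 3 µM), without and then with constant ligand, in 100 mM Tris-HCl pH 7.5, 80 mM KCl, 4 mM MgCl2, BSA, DTT, yeast tRNA and Tween-20. Apparent Kd is the median of filtered per-cluster curve fits to green signal normalised to red-channel RNA signal and control-cluster median Fmax.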

[1] = designed as: OFF switch for flavin mononucleotide, no ligand
[2] = ligand present: flavin mononucleotide, designed as: OFF switch for flavin mononucleotide
[3] = designed as: ON switch for flavin mononucleotide, no ligand
[4] = ligand present: flavin mononucleotide, designed as: ON switch for flavin mononucleotide

Sequence | apparent Kd [1] [nM] | apparent Kd [2] [nM] | apparent Kd [3] [nM] | apparent Kd [4] [nM]
GUAGAGUCAGGAUAUACGAAUAGAUCGAAAGAUCAAUCCAUACAUGAGGAUCACCCAUGUAGAAGGGACUCUAC | 19.3 | 22.7 | – | –
GUAGCAUACCGAGGAUAUUCAUAUAGUAAUCUAACAUGAGGAUCACCCAUGUGGCGAAAGCCUUGGGAGAAGGCGGAAUGCUAC | – | – | 480 | 35.6
UAGUAUAAGGGCAUUACACAUGAGGAUCACCCAUGUACGUUAGAGGAUAUGCAUUCCAGUCGAACGUAGAAGGUUAGAGAAGGG | 211 | 176 | – | –
GCAGGCAACGAGAAGGGAGUACAUGAGGAUCACCCAUGUGUCCUCUGCGGCUCAGGAUAUCGCCCUGGGAAAGGUAAGCCUUAA | 39.7 | 176 | – | –
UUAUUGUGAGGAUAUCAGGUGUGCUAGCGUACUGGUACAUCUGAGAAGGCACAUGAGGAUCACCCAUGUUUCUU | 23.4 | 66.9 | – | –
GUCGACCUAUUCGUCAGACUCUCACAGGAUAUACGAUACACAUGAGGAUCACCCAUGUAGAUAACGUAGAAGGGUGAUUCCGGU | – | – | 66.7 | 27.7
CGGCGGAAAGGAUAUGCAUUAAUAUCAAAAUGUGGGCCACGACAUGAGGAUCACCCAUGUAGAAGGUUCAGCCA | 16.4 | 13.3 | – | –
CGCUACAGCCAGAAGGACAUGAGGAUCACCCAUGUAGGAUAUGGGAGACGCGGUCCAGUGUAGAGAAACUACGCUACUGUAGCG | – | – | 87.3 | 73.4
AAAAAACAUGAGGAUCACCCAUGUCUUCGGACAUGAGGAUAUGUACAGACUUCGGUCUGUACAGAAGGCAUGUCUU | – | – | 97.2 | 22.8
GCUAGUCAUGUCAGGAUAUGCUGUACCUUGGUACAGCAGAAGGGACAUGAGGAUCACCCAUGUGCCUAACUAGC | 39 | 416 | – | –
GGGAAUAAACCCGUCUCCGCCCAACCAGAAGGGCACGAUAAUAUUACAUGAGGAUCACCCAUGUUGCAGGAUAUGGUGGGCCUC | – | – | 180 | 76.9
GUGGUCAGACAUGAGGAUCACCCAUGUGGAAUAAAUAAGGAGAAGGAUAUAGAAUAUAGGAUAUACUAGAAGGUCUGGUUGGUG | – | – | 67.3 | 73.1
ACAUACAUUCGAGGAUAUCGGUGAUUAAUAAUACGAGAAGGCGAUUUAAGAUAUAAAAUUUUAGACAUGAGGAUCACCCAUGUA | – | – | 27.9 | 23.9
CAAUCUCAGAUAGGAUAUAUAGGAUAACUUAAGACCUAACAUGAGGAUCACCCAUGUGAUUAUUCGUAGAAGGAUCAUUGAACC | – | – | 205 | 190
AAGUAUAGAGGAUAUACAUAGAUACAGAUUCAUGUAGAACUACAUGAGGAUCACCCAUGUAGAAGGCUAUACUA | 30.2 | 159 | – | –
GUAUAUAUUACAUGAGGAUCACCCAUGUCAGAACGGGUAAUCAGAAGGUAGUAUUAGAGAAAGAUUAAGGAUAUGAUUAUAUAC | – | – | 231 | 81.1
CUUUUGUGAGGAUAUCAGUAGUAUAAAAUUAAAAUUACUACUGAGAAGGCACAUGAGGAUCACCCAUGUUCCUC | 35.2 | 201 | – | –
CCACGUCCCAUUAACAUGAGGAUCACCCAUGUCAAAAGACAUGAGGAUAUGCUACCUAAUUGGUAGCAGAAGGCAUGGACGUGG | – | – | 953 | 87.8
GUUUUACAUGAGGAUCACCCAUGUGAGGAUAUAUUGUUAUUUUUAAUAUUUUUUAGUGGUAGAAGGCGCGUGAU | 31.4 | 26 | – | –
UUUAUUUUUAGAGGAUAUAUUGUGUGUGAGAGAAUAGAAGGCUAAACAUACAUACAUAACAUGAGGAUCACCCAUGUCCAUGUU | – | – | 69.2 | 54.9
AAUAAUUAGUAAGGAUAUACUAGUGAUUAGCUUGUAGAAGGUACAGUCUUAUGUAUAAUAAAUUAACAUGAGGAUCACCCAUGU | – | – | 11.6 | 9.86
UUAAGUUCAGGAUAUGAUGUUUUAAACAUGAGGAUCACCCAUGUAGAUCCUGAAUUAACAUCAGAAGGGAAUAUUU | 37.5 | 217 | – | –
GGACAUUUACAGAAGGGCAAGUUAGAUAGUGAAUAUUUAGUUCUGACUUGCAGGAUAUGUUGAACAUGAGGAUCACCCAUGUCC | – | – | 14.4 | 10.6
AUAAGCUCGUCAGGAUAUACGUCACUGCGUCAGCAGUGUGGUAAGAUCACAUGAGGAUCACCCAUGUAGAAGGGACGAGCUGAU | 14.7 | 266 | – | –

Sequence | apparent Kd [1] [nM] | apparent Kd [2] [nM] | apparent Kd [3] [nM] | apparent Kd [4] [nM]
GGCUACAUCGGAGGAUAUCAUGUAAAUACAUGAGGAUCACCCAUGUCGAUGGAGACAUCGGAGAUUGAGAAGGCCGAUGUACCG | – | – | 182 | 8.49
GAGGGUUAAGGAUAUACAUGAGGAUCACCCAUGUAUGGCAAGCCAUAAUCCUCAUUAAGUAGAAGGUAACCUUC | 11.7 | 15.3 | – | –
GGAAGUCAAAGACUUCCUUAACGAACAUGAGGAUCACCCAUGUAGGAUAUGCUACUCAAAGAGUAGCAGAAGGACAUGUGUCUU | 32.1 | 168 | – | –
GGUCCACGAGGAUAUCGAUUAUAGUACAUGAGGAUCACCCAUGUUGUCCAGGUUUCGAUUCGAGAAGGCGUGGGUU | 54.4 | 39 | – | –
AAGAAAGAAACGCAGGAUAUGCAAAACAAAACAUGAGGAUCACCCAUGUCUUACUUACAAACAAAGCAGAAGGGCGAAAGAAAGAA | – | – | 20.1 | 13.2
CAGCACUAUCGAGAGGAUAUGCGGUGAUGGACAUGAGGAUCACCCAUGUUAGCGAUGGCAUCACGGCAGAAGGCUCUGCUGCUGC | – | – | 15.6 | 12.8
GGAGGAGGAGUGAGGAUAUGGUGGUGGAAACACCACCAGAAGGCACAUGAGGAUCACCCAUGUGAAGAAGAGAA | 18.9 | 24.9 | – | –
AAAAAACAUGAGGAUCACCCAUGUAAGGAUAUGCUGAAAAACACGGAAAAAACGUGCAGCAGAAGGUACAAAAG | 59.5 | 85.9 | – | –
GAAUGUUGAGGAUAUACAUGAGGAUCACCCAUGUGUUAGCAGAGUCUGCCCGUCUUCAGUAGAAGGCAACAUUC | 17.2 | 42.4 | – | –
UGUCCAUAGCAGAAGGACAUAAAUAACCAUGAAAACAUGAGGAUCACCCAUGUAGGAUAUGCUAUGGACUAAGAGCGAAAGCUC | 5.38 | 17.8 | – | –
UGCGUCUAGACAGGAUAUCAAGGACGCCUACAUGAGGAUCACCCAUGUCGGCGGAGCAGCUCCGUUGAGAAGGGUCAUCGCAAC | – | – | 66.5 | 24.2
CAUGUGUAAGGAUAUGACAAUGGUAUCGAAAGAUACCAUUGUCAGAAGGUACAUGAGGAUCACCCAUGUGGAUC | 198 | 91 | – | –
ACGAAGAAACAGAAGGGUAAAUUAGUUAAUUAUUAUUUGGUUAUGCACUACAGGAUAUGUAUAACAUGAGGAUCACCCAUGUAC | – | – | 87.2 | 53.5
GGGACCAACACAGGAUAUGCUAUCCUUUGGGUAGCAGAAGGGUGAAACAUGAGGAUCACCCAUGUGGUUCCAGGGCGUGAGCCC | – | – | 1580 | 99.6
UUGCCUCAGAACAUGAGGAUCACCCAUGUGCUGCGGGCAACGUAGGAUAUGAUGGUGUGACACCGUCAGAAGGAUGAUGGUACC | – | – | 5.97 | 6.05
AACACACAUGAGGAUCACCCAUGUAAAAUUUAGCAAGGAUAUGGGUGCCGUAAUCGGUUACCAGAAGGUGCCUCAC | – | – | 103 | 59.8
AAGGAUCGAGGAUAUACAUAGAUACAGAUUCAUGUAGAACUACAUGAGGAUCACCCAUGUAGAAGGCGAUCCUA | 38.4 | 291 | – | –
AUUUAAUUUAAUAAGAUCACAUGAGGAUCACCCAUGUAUAUAUAGGAUAUCAGCUCGUGUAGAGCUGAGAAGGAUAUAUACAUG | 55 | 55.2 | – | –
CCUUUUGUAUAAGGAUAUGUAACAAGGUAUAGAUCGGUAGAAUUUGUGCUUACAGAAGGUAUACAUGAGGAUCACCCAUGUCGA | 22.1 | 140 | – | –
CUCAGACAUGAGGAUCACCCAUGUGAGGAUAUGAUGCAGCAGUGGUCUACGCUGUGCAUCAGAAGGCACAUGUG | 36.5 | 12.5 | – | –
CUGAGCAAUGUAGGAUAUCGACUGGAUAACAGUCGAGAAGGACAUGAGGAUCACCCAUGUCAAUGAGUGAAUAAUAAAGCUCAG | 20.4 | 118 | – | –
CCAGAGGUCACAGGAUAUGACUCGUCCAAUUGGUCAGAAGGGUGAAUCACAUUAUGUAUACAUGAGGAUCACCCAUGUCCUACG | – | – | 64.4 | 165
CGGUCGAUGUAAGGAUAUCGACUGGAAUACAGUCGAGAAGGUACAUGAGGAUCACCCAUGUAAUCCAAUAAUAAAUAACGACCG | 12.6 | 22.5 | – | –
GUGCAAUGAGGAUAUACGUAGGUGAACAUCUGUGUGCUCCUACAUGAGGAUCACCCAUGUAGAAGGCAUGUCAC | 12.3 | 22.6 | – | –
